Laboratory results taken from ChEMBL document CHEMBL4251757 (J Med Chem, 2018).

Tests used:
[1] = Half life in cynomolgus monkey plasma at 30 mg/kg administered via oral gavage by RP-HPLC analysis; format: ADME, organism-based, Macaca fascicularis
Outline: (§1)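 Female cynomolgus monkeys (2.5–3.5 kg). Compound dissolved in EtOH at 75 mg/mL, diluted in 10 volumes of 20 mM NaHCO3 pH 8.0 (9.1% EtOH) and given by oral gavage; 4.4 mL/kg for 30 mg/kg, 2.2 mL/kg for lower doses. Blood drawn into heparin pre-dose and at 0.5, 1, 2, 4, 8, 12, 24 h, sometimes 3 and 7 days. Plasma diluted with 2 volumes MeOH plus internal standard, then RP-HPLC.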

[2] = AUC (0 to 24 hrs) in cynomolgus monkey plasma at 30 mg/kg administered via oral gavage by RP-HPLC analysis; format: ADME, organism-based, Macaca fascicularis; set-up: dose 30 mg/kg, time < 24 hr, route oral; outline: as §1
[3] = Cmax in cynomolgus monkey plasma at 30 mg/kg administered via oral gavage by RP-HPLC analysis; format: ADME, organism-based, Macaca fascicularis; set-up: dose 30 mg/kg, route oral; outline: as §1
[4] = Tmax in cynomolgus monkey plasma at 30 mg/kg administered via oral gavage by RP-HPLC analysis; format: ADME, organism-based, Macaca fascicularis; outline: as §1
[5] = Plasma concentration in cynomolgus monkey at 30 mg/kg administered as oral gavage measured after 1 hr by RP-HPLC analysis; format: ADME, organism-based, Macaca fascicularis; outline: as §1
[6] = Plasma concentration in cynomolgus monkey at 30 mg/kg administered as oral gavage measured after 8 hrs by RP-HPLC analysis; format: ADME, organism-based, Macaca fascicularis; outline: as §1
[7] = biological target: Oxoeicosanoid receptor 1 (Homo sapiens, UniProt Q8TDS5); test: Antagonist activity at OXE receptor in human neutrophils assessed as inhibition of 5-oxo-ETE-induced calcium mobilization incubated for 2 mins followed by 5-oxo-ETE addition measured after 1 min by fluorescence assay; format: functional
Sequence of Oxoeicosanoid receptor 1 (Q8TDS5 whole entry): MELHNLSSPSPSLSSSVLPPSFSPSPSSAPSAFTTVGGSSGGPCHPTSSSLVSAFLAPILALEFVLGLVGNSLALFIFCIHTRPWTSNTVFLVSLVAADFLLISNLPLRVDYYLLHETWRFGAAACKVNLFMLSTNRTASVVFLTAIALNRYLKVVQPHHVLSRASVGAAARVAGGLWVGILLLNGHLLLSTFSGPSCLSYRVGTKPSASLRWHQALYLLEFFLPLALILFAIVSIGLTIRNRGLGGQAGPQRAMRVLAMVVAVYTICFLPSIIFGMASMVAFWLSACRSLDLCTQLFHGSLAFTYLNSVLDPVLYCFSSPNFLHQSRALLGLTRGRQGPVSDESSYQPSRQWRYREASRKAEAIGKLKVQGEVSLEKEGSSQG
Outline: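 Human neutrophils were isolated from healthy donors by dextran sedimentation and Ficoll-Paque centrifugation, then loaded with indo-1. Fluorescence was read at 37 °C in a stirred cuvette. Antagonist was added at various concentrations; 2 min later 5-oxo-ETE (10 nM) was added. Digitonin (final 0.1%) followed 1 min later to give maximal fluorescence.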

[8] = Plasma concentration in cynomolgus monkey at 30 mg/kg administered via oral gavage after 3 days by RP-HPLC analysis; format: ADME, organism-based, Macaca fascicularis; outline: as §1
[9] = Plasma concentration in cynomolgus monkey at 30 mg/kg administered via oral gavage after 7 days by RP-HPLC analysis; format: ADME, organism-based, Macaca fascicularis; outline: as §1
[10] = Drug level in cynomolgus monkey plasma treated with 30 mg/kg 5-(5-Chloro-1-methyl-2-(6-phenylhexyl)-1H-indol-3-yl)-3-methyl-5-oxopentanoic Acid administered via oral gavage assessed as compound formation after 12 hrs by RP-HPLC analysis; format: ADME, organism-based, Macaca fascicularis; conditions: in vivo
Outline: (§2)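 Monkeys received 30 mg/kg by oral gavage in EtOH/20 mM NaHCO3 pH 8.0 vehicle. A plasma extract taken 12 h later was run by RP-HPLC on a C18 column (4 µm, 3.9 x 150 mm) with a 15-min gradient of 70–100% MeOH in H2O, both containing 0.02% HOAc. The tetramethylene analog served as internal standard.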

[11] = Drug metabolism in cynomolgus monkey plasma at 30 mg/kg administered via oral gavage assessed as phenylpentamethylene side chain modification after 12 hrs by RP-HPLC analysis; format: ADME, organism-based, Macaca fascicularis; conditions: in vivo; outline: as §2
[12] = Cmax in cynomolgus monkey plasma at 15 mg/kg administered via oral gavage by RP-HPLC analysis; format: ADME, organism-based, Macaca fascicularis; set-up: dose 15 mg/kg, route oral
[13] = AUC (0 to 24 hrs) in cynomolgus monkey plasma at 15 mg/kg administered via oral gavage by RP-HPLC analysis; format: ADME, organism-based, Macaca fascicularis; set-up: time < 24 hr, dose 15 mg/kg, route oral
[14] = Plasma concentration in cynomolgus monkey at 30 mg/kg administered via oral gavage after 24 hrs by chiral-HPLC analysis; format: ADME, organism-based, Macaca fascicularis
Outline: (§3)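 After oral gavage of racemate at 30 mg/kg, plasma C025 or its metabolite was isolated by RP-HPLC, then run by chiral HPLC on Cellulose-1 at 2 ml/min and 30 °C. Mobile phase was hexane/MeOH/HOAc 97.5:2.5:0.1 for parent and 97:3:0.1 for metabolite. Samples were taken at 4 h and 24 h; n=2 for enantiomer levels.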

[15] = Half life in cynomolgus monkey plasma at 15 mg/kg administered via oral gavage by RP-HPLC analysis; format: ADME, organism-based, Macaca fascicularis
[16] = Tmax in cynomolgus monkey plasma at 15 mg/kg administered via oral gavage by RP-HPLC analysis; format: ADME, organism-based, Macaca fascicularis
[17] = Drug metabolism in cynomolgus monkey plasma at 30 mg/kg administered via oral gavage assessed as metabolite (S)-5-(5-Chloro-2-((S)-1-hydroxy-6-phenylhexyl)-1-methyl-1Hindol-3-yl)-3-methyl-5-oxopentanoic acid formation after 24 hrs by chiral-HPLC analysis; format: ADME, organism-based, Macaca fascicularis; conditions: in vivo; outline: as §3

Work on `CCCCCCc1c(C(=O)C[C@H](C)CC(=O)O)c2cc(Cl)ccc2n1C` yielded a half-life [1] of 1.6 h, an AUC(0-t) at 24 h [2] of 100 µM·h and a Cmax [3] of 36 µM. For the same compound, the Tmax [4] was 1 h, the concentration at 1 h [5] was 36 µM and the concentration at 8 h [6] was 1.6 µM.
In the case of `C[C@@H](CC(=O)O)CC(=O)c1c([C@@H](O)CCCCCc2ccccc2)n(C)c2ccc(Cl)cc12`, the IC50 [7] is reported as 120 nM.
Compound `C[C@H](CC(=O)O)CC(=O)c1c([C@@H](O)CCCCCc2ccccc2)n(C)c2ccc(Cl)cc12` has an IC50 [7] of 0.38 to 0.69 nM, a concentration at 72 h [8] of 1.5 µM and a concentration at 168 h [9] of 0.2 µM. For the same compound, the Drug uptake [10] was “Active”.
In the case of `CC(CC(=O)O)CC(=O)n1c(CCCCCc2ccccc2)cc2ccc(Cl)cc21` (racemic), the IC50 [7] is reported as 2.1 nM, the half-life [1] is reported as 3 h and the AUC(0-t) at 24 h [2] is reported as 294 µM·h. The Cmax [3] was 55 µM, the Tmax [4] was 2 h and the Drug metabolism [11] was “Metabolite_Detected”.
With `C[C@@H](CC(=O)O)CC(=O)c1c(CCCCCCc2ccccc2)n(C)c2ccc(Cl)cc12` the Cmax [12] was 79 µM, the AUC(0-t) at 24 h [13] was 1080 µM·h and the concentration at 24 h [14] was over 20 µM. The half-life [15] was 9.3 h, the Tmax [16] was 2.5 h and the Drug uptake [10] was “Active”. For the same compound, the Drug metabolism [17] was “Metabolite_Detected”.
`C[C@H](CC(=O)O)CC(=O)c1c([C@H](O)CCCCCc2ccccc2)n(C)c2ccc(Cl)cc12` showed an IC50 [7] of 260 nM.
With `C[C@@H](CC(=O)O)CC(=O)c1c([C@H](O)CCCCCc2ccccc2)n(C)c2ccc(Cl)cc12` the IC50 [7] was 750 nM.
For `CC(CC(=O)O)CC(=O)c1c(CCCCCC(F)(F)F)n(C)c2ccc(Cl)cc12` (configuration not stated), the IC50 [7] was 38 nM.
